Test results published in PMC9053952 (RSC Advances, 2020).
“Also recorded” adds a separate entry of the source. Starred links: 1 amine or outer side, 2 acyl side, 3 side chain; linkers in the order of their positions; H or OH if unused. Non-standard residues stand in square brackets, D forms with d. Residues, ends and D or L forms follow the SMILES beside them. *: point of attachment. X2 = COc1ccc([N+]2=NC(C#N)=NN(c3ccc(-c4cn(CCCC[C@H](N[*:1])C(=O)[*:2])nn4)cc3)[B-]2(F)F)cc1; Octanoyl = CCCCCCCC(=O)*; Dap = NC[C@H](N)C(=O)O

Key:
GRPR = GRPR (Homo sapiens, UniProt P30550); assay: Radioligand competitive binding assay, GRPR
Chain of GRPR (P30550 whole entry): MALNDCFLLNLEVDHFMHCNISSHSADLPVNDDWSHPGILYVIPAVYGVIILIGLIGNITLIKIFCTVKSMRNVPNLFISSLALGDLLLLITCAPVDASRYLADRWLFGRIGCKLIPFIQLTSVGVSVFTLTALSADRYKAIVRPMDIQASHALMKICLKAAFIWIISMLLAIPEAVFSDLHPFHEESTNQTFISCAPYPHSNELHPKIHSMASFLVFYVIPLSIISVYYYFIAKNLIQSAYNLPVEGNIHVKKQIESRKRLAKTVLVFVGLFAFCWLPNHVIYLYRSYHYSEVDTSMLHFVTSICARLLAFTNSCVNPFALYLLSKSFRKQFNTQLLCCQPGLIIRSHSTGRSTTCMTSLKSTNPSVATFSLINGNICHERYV
How it was run: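 Whole-cell competition binding used PC-3 cells (500 000/vial) grown in F-12K/10% FBS, with [125I]Tyr4-bombesin as radioligand. Test peptide was run at 10−12 to 10−6 M, shaking at 550 rpm for 1 h at 37 °C. Cells were centrifuged, the pellet washed with 50 mM Tris pH 7.4, and bound activity gamma-counted. IC50 came from nonlinear regression; assays were run in triplicate.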

PC-3 cells = assay: Confocal fluorescence microscopy of PC-3 cells; type: cell-based; details: 0.5 μM, 1 h, 37 °C
How it was run: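 PC-3 cells, with native GRPR, were detached with trypsin-free dissociation buffer and seeded at 50 000 cells/well on coverslips. They were cultured overnight in F-12K/10% FBS at 37 °C, 5% CO2. Test compound at 0.5 μM was added in serum-free F-12K for 1 h at 37 °C, alone or with a 10-fold molar excess of the unlabelled parent peptide as blocker. Cells were PBS-washed three times, fixed in 4% paraformaldehyde and mounted with DAPI. Confocal settings: ex 559 nm, em 605–705 nm.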

GRPR in PC-3 cells = assay: Blocking study in PC-3 cells with parent peptide 3; type: cell-based; details: 0.5 μM 7, 1 h, 37 °C; 10-fold molar excess of 3
Photophysical properties = type: physicochemical; details: in DMSO; for λabs (absorption maximum): UV-Vis spectrophotometer; for ΦF (fluorescence quantum yield): comparative method, [Ru(bpy)3][PF6]2 as relative standard
How it was run: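 Measurements were made in DMSO. UV-Vis absorption and excitation/emission spectra were recorded. Molar extinction coefficient was taken from the slope of absorbance versus concentration over seven solutions of known concentration. Fluorescence quantum yield was determined by the comparative method against the [Ru(bpy)3][PF6]2 standard.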

[1] = tested on: OVCAR-8 cells stably transfected with GHSR-1a; assay: Confocal fluorescence microscopy of OVCAR-8 cells transfected with GHSR-1a; type: cell-based; details: 0.1 μM, 1 h, 37 °C
How it was run: (§1)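 OVCAR-8 cells, either stably transfected with GHSR-1a or parental, were detached with trypsin-free dissociation buffer and seeded at 50 000 cells/well on coverslips. They were cultured overnight in RPMI/10% FBS at 37 °C, 5% CO2. Test compound at 0.1 μM was added in serum-free RPMI for 1 h at 37 °C. Cells were washed three times with PBS, fixed in 4% paraformaldehyde and mounted with DAPI. Confocal settings: ex 559 nm, em 598–698 nm; 40× and 60× objectives.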

GHSR-1a = GHSR-1a (Homo sapiens, UniProt Q92847); assay: Radioligand competitive binding assay, GHSR-1a
Chain of GHSR-1a (Q92847 whole entry): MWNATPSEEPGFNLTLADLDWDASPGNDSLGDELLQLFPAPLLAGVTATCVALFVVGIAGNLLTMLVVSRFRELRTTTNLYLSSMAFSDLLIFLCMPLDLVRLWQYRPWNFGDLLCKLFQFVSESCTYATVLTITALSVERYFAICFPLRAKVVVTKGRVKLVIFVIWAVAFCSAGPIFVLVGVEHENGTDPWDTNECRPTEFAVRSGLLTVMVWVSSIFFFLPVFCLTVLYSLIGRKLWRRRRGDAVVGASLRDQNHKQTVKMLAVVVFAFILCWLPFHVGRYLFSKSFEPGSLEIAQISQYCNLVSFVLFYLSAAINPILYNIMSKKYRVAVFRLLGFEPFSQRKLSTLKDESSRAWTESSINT
How it was run: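 Competition binding used membranes from HEK293 cells transiently transfected with GHSR-1a (50 000 cells/tube) and human [125I]-ghrelin(1–28) (15 000 cpm/tube). Test peptide was run at 10−11 to 10−5 M, with incubation for 20 min at 550 rpm. Unbound radioligand was removed and bound activity gamma-counted. Human ghrelin(1–28) served as reference. IC50 came from nonlinear regression; assays were run in triplicate.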

parental OVCAR-8 cells = assay: Confocal fluorescence microscopy of parental OVCAR-8 cells; type: cell-based; details: low expression of GHSR-1a
How it was run: as §1

SMILES | IC50 (GRPR) [nM] | receptor affinity relative to parent peptide (in words) (GRPR; vs parent peptide 3, GRPR) | specific binding for GRPR by confocal fluorescence microscopy (PC-3 cells) | displacement by parent peptide 3 (GRPR in PC-3 cells) | λem (emission maximum) (Photophysical properties) [nm] | λabs (absorption maximum) (Photophysical properties) [nm] | ΦF (fluorescence quantum yield) (Photophysical properties) [%] | ε (molar extinction coefficient) (Photophysical properties; slope of absorbance against concentration, seven solutions) | specific binding for GHSR-1a by confocal fluorescence microscopy [1] | IC50 (GHSR-1a) [nM] | receptor affinity relative to parent peptide (in words) (GHSR-1a; vs parent peptide 2, GHSR-1a) | cellular uptake (red emission) (parental OVCAR-8 cells)
CCCC[C@H](NC(=O)[C@H](Cc1ccccc1)NC(=O)[C@H](Cc1c[nH]cn1)NC(=O)CCNC(=O)[C@@H](NC(=O)[C@H](C)NC(=O)[C@H](Cc1c[nH]c2ccccc12)NC(=O)[C@H](CCC(N)=O)NC(=O)[C@@H](Cc1ccccc1)NC(=O)COCC(=O)NCCOCCOCCOCCOCCOCCOCCOCCOCCn1cc(-c2ccc([N+]3=NC(C#N)=NN(c4ccc(OC)cc4)[B-]3(F)F)cc2)nn1)C(C)C)C(N)=O [Compound 7] (HELM PEPTIDE1{[COc1ccc(N2N=C(C#N)N=[N+](c3ccc(-c4cn(CCOCCOCCOCCOCCOCCOCCOCCOCCNC(=O)COCC(=O)[*:2])nn4)cc3)[B-]2(F)F)cc1].[dF].Q.W.A.V.[bAla].H.F.[Nle].[am]}$$$$V2.0) | 16.3 | decrease in receptor affinity | analogue 7 for GRPR was demonstrated; also recorded: specific binding of analogue 7 to GRPR | displacement of 7 by 10-fold molar excess of 3 | 690 | 555 | 12 | 31 900 M^−1 cm^−1 |  |  |  | 
CCCCCCCC(=O)NC[C@H](NC(=O)[C@H](CO)NC(=O)CN)C(=O)N[C@@H](Cc1ccccc1)C(=O)N[C@@H](CC(C)C)C(=O)N[C@@H](CO)C(=O)N1CCC[C@H]1C(=O)N[C@H](C(=O)N[C@@H](CCCCn1cc(-c2ccc(N3N=C(C#N)N=[N+](c4ccc(OC)cc4)[B-]3(F)F)cc2)nn1)C(N)=O)[C@@H](C)O [Compound 5, [Dpr(octanoyl)^3,Thr^8,Lys(triazole-formazanate)^9]ghrelin(1–9)] (H-GS[Dap](Octanoyl)FLSPT[X2]-NH2; N-terminus assumed) |  |  |  |  | 688 | 560 | 21 |  | specific binding of 5 for GHSR-1a | 89 | decrease in receptor affinity | minimal uptake of 5
